Experimental data: ChEMBL document CHEMBL4834471 (J Med Chem, 2021)
Activity calls are given as the source filed them. The calls are words filed in the database; no cut-off is given here.

How the values were obtained:
Keratinocyte [1] = experiment: Antiinflammatory activity in cytokine cocktail-induced reconstructed human epidermis model assessed as effect on TSLP expression at 5 to 25 uM after 4 days by ELISA; assay type: functional, cell-based; details: dose 5-25 µM, time 4.0 day
[2] = Cytotoxicity against human PBMC assessed as reduction in metabolic activity at <=1 uM after 2 to 24 hrs by MTT assay; details: time 2-24 hrs
Outline: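 PBMC at 2 × 10^6/mL in monocyte medium treated 2 or 24 h at 37 °C, 5% CO2, with 0.1% DMSO vehicle. MTT added for 4 h in the dark, formazan solubilized in SDS/HCl, absorbance read at 570 nm.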

Mus musculus [3] = experiment: Antiinflammatory activity in zymosan-induced CD-1 mouse peritonitis model assessed as reduction in immune cell infiltration into peritoneal cavity at 10 mg/kg, ip preincubated with compound for 30 mins followed by zymosan addition and measured after 4 hrs; assay type: functional, organism-based; details: time 270.0 min
Outline: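 Zymosan peritonitis with compound 10 mg/kg i.p. Vascular permeability assessed at 30 min after zymosan. Exudate LTB4 (ELISA) and peritoneal immune cell infiltration assessed at 4 h. Two-tailed unpaired t-test of log data.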

[4] = target: T1, Prostaglandin G/H synthase 2 (Homo sapiens) (UniProt P35354); experiment: Inhibition of recombinant human COX-2 assessed as reduction in 12-HHT formation at 10 uM using arachidonic acid as substrate preincubated for 6 mins followed by substrate addition by RPL-HPLC method
T1 sequence (whole entry): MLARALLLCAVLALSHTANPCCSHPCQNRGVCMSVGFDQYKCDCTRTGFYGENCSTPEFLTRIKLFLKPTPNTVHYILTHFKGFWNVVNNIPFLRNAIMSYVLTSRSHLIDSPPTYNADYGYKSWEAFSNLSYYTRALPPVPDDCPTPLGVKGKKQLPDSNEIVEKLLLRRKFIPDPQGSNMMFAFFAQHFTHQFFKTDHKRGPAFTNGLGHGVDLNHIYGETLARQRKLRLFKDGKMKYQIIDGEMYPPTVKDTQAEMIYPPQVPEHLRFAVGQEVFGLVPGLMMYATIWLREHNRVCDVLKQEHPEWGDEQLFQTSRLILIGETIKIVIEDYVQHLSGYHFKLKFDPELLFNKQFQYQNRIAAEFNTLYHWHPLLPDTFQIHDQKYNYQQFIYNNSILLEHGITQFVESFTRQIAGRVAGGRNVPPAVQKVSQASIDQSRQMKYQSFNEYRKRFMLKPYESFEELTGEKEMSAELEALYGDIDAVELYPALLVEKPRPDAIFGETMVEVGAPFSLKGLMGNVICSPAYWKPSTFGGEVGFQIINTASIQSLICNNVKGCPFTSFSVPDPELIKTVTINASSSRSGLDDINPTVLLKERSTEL

[5] = Drug concentration in plasma of mouse at 10 mg/kg, po within 1 hr; assay type: ADME, organism-based
Mus musculus [6] = experiment: Antiinflammatory activity against ovalbumin-induced airway hyperreactivity in BALB/c mouse assessed as reduction in LTB4 and isomers level in lung tissue at 10 mg/kg, po pretreated with compound for 60 mins prior to ovalbumin stimulation on day 0 and 7 and […] by UPLC-MS/MS analysis; assay type: functional, organism-based
Outline: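 Mice gavaged with 10 mg/kg 60 min before ovalbumin sensitization on days 0 and 7. Lung tissue taken on […] and LTB4 plus its isomers quantified as pg/mg lung tissue; n = 5 mice; two-tailed unpaired t-test of log data.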

Keratinocyte [7] = experiment: Antiinflammatory activity in cytokine cocktail-induced reconstructed human epidermis model assessed as reduction in IL-8 level at 5 to 25 uM after 4 days by ELISA; assay type: functional, cell-based; details: dose 5-25 µM, time 4.0 day
Outline: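 Reconstructed human epidermis exposed to compound and stressed with a cytokine cocktail for 4 days. Readouts: IL-8 in growth medium, H&E morphology, transepidermal water loss, stratum corneum permeability to Lucifer yellow with DAPI nuclear stain, and surface pH. n = 2–3 independent experiments.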

Mus musculus [8] = experiment: Antiinflammatory activity in zymosan-induced CD-1 mouse peritonitis model assessed as reduction in LTC4 level at 10 mg/kg, ip preincubated with compound for 30 mins followed by zymosan addition and measured after 30 mins by ELISA; assay type: functional, organism-based; details: time 60.0 min
Outline: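 Compound 10 mg/kg i.p. in zymosan-induced peritonitis; mice killed 30 min after zymosan injection; exudate LTC4 measured by ELISA; statistics by two-tailed unpaired t-test of log data.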

[9] = Drug metabolism in human liver-on-chip assessed as compound oxidization at 12a' or 13' of omega-carboxylic acid incubated for 48 hrs by UPLC-MS/MS anlaysis; assay type: ADME, tissue-based
Outline: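 Liver-on-chip built from differentiated HepaRG cells (hepatocyte-like and biliary-like) with a HUVEC endothelial layer. Loaded with compound at 1 μM and incubated 48 h; compound and metabolites quantified from extracted chromatograms; n = 3 independent experiments.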

[10] = target: T2, Prostaglandin E synthase (Homo sapiens) (UniProt O14684); experiment: Inhibition of mPEGS1 in pathogenic Escherichia coli-stimulated human macrophages M1 at 1 uM by UPLC-MS/MS analysis; details: Macrophage
T2 sequence (whole entry): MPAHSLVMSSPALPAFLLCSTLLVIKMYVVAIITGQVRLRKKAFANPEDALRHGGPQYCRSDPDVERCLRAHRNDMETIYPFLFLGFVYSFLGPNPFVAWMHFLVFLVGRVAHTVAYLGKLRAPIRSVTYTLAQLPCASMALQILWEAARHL
Outline: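 M1 macrophages obtained by GM-CSF differentiation for 6 days, then LPS/IFN-γ polarization for 48 h. Treated with compound at 1 μM and stimulated with pathogenic E. coli; lipid mediator network profiled by metabololipidomics against vehicle.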

Mus musculus [11] = experiment: Antiinflammatory activity in zymosan-induced CD-1 mouse peritonitis model assessed as reduction in LTC4 level at 3 mg/kg, po preincubated with compound for 60 mins followed by zymosan addition and measured after 30 mins by ELISA; assay type: functional, organism-based; details: time 90.0 min
Outline: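 Oral dosing at 3 mg/kg in zymosan-induced peritonitis; mice killed 30 min after zymosan; LTC4 in peritoneal exudate measured by ELISA; two-tailed unpaired t-test of log data.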

- inhibition [4]: inactive
- concentration at 1 h [5]: 30 nM
- Drug metabolism [9]: Metabolite_Detected
- inhibition [10]: inactive
Compound: C/C(=C\CC/C(C)=C/CC[C@]1(C)CCc2c(C)c(O)c(C)c(C)c2O1)CCC=C(CO)CO
- Activity (Keratinocyte [1]): inactive
- Activity [2]: Non-Toxic
- Activity (Mus musculus [3]): Active
- Activity (Mus musculus [6]): Active
- Activity (Keratinocyte [7]): Active
- Activity (Mus musculus [8]): Active
- Activity (Mus musculus [11]): Active
